Compounds with a hit are over-represented: about 2.9% of the library has one in this group of screens.
DNA FID counter – displaces DNA intercalator in HCV helicase counter-screen; DNA fluorescent intercalator displacement, fluorescence; inhibition, % at 7.9 µM; 290,000 compounds, 0.17% hits; AID 1845; in the data active means inhibition above about 37%;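 further: 0% = vehicle and 100% = reference compound; higher means more ethidium bromide displaced from hairpin DNA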
IMP-1 inhibitor – blocks Pseudomonas aeruginosa IMP-1 metallo-beta-lactamase; purified IMP-1, nitrocefin hydrolysis, epi-absorbance fluorescence; inhibition, % at 5.6 µM; 290,000 compounds, 0.45% hits; AID 1556;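 active means inhibition above the mean plus 3 SD of all compounds in the same screening run, cut at about 4.5% in these data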;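 further: 0% = IMP-1 with DMSO and 100% = DMSO wells lacking enzyme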
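System: Purified IMP-1 | Read-out basis: Percent enzyme inhibition | Controls: IMP-1 with DMSO as 0%, enzyme-free DMSO as 100% | Replicates: One well per compound | Doses: 5.6 µM nominal single concentration | Detection: Epi-absorbance fluorescence, 480 nm excitation, 530 nm emission | Incubation: 25 °C, 15 min preincubation, 25 min reaction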
VIM-2 inh – blocks Pseudomonas aeruginosa VIM-2 metallo-beta-lactamase; inhibition, % at 5.6 µM; 290,000 compounds, 0.89% hits; purified VIM-2, nitrocefin hydrolysis, epi-absorbance fluorescence;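 active means inhibition above the mean of all tested compounds plus 3 SD, cutoff set per screening run, cut at about 7.5% in these data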;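 further: red hydrolysis product quenches plate fluorescence so inhibitors raise well fluorescence; 0% = enzyme with DMSO and 100% = DMSO without enzyme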
SUMO HTRF inh – SUMOylation inhibition | P63279 | HTRF SUMOylation assay, SAE1/SAE2 + UBC9, in vitro | 290,000 compounds, 0.36% hits | inhibition, % at 35 µM; in the data active means inhibition above about 50%, passing the limit was not always enough
Target sequence (P63279 whole entry, looked up): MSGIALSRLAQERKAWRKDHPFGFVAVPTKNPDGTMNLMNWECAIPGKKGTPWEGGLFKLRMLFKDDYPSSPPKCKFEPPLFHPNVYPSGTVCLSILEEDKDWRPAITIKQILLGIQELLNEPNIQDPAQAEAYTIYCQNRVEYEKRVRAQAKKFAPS
NALP1 inh – NALP1 inhibition | S. cerevisiae NALP1/ASC/caspase-1 growth, X-gal OD620, 72 h | inhibition, % at 10 µM | 280,000 compounds, 0.61% hits | AID 2071; in the data active means inhibition mostly above about 24%, no sharp cut-off; inactive means mostly below about 32%
SUMO Mot1 rescue – inhibitors of SUMOylation pathway: yeast Mot1-301 growth rescue | S. cerevisiae Mot1-301 growth rescue, ATP luminescence, 38.5C; percent above DMSO median, 100 means doubled | 320,000 compounds, 1% hits | growth rescue, % at 18.8 µM;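 active means every valid replicate shows activation above 250% relative to neutral control wells; inactive means the rest, any valid replicate at or below 250%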;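 further: OY570 slx delta 5 strain wells were the positive control but not used for scaling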
An asterisk follows results filed as active; · = not tested or not shown.

SMILES	DNA FID counter	IMP-1 inhibitor	VIM-2 inh	SUMO HTRF inh	NALP1 inh	SUMO Mot1 rescue
c1ccc(CSc2ccc3nnc(-c4ccccn4)n3n2)cc1	-14.0	-0.5	10.8*	-2.6	-6.8	-15.2
CC(=O)OCC1=C(C(=O)O)N2C(=O)C(NC(=O)CC(C)c3ccccc3)C2SC1 (stereo not drawn)	·	·	·	·	·	4.3
c1ccc2c(Nc3ccc(N4CCOCC4)cc3)nc(N3CCOCC3)nc2c1	0.4	-2.0	9.4*	-6.1	17.1	-7.3
O=C(NCCC(=O)N1CCN(Cc2c(F)cccc2Cl)CC1)c1ccc(Cl)cc1	·	·	·	·	·	-13.1
COc1ccc(NC(=O)CCl)cn1	-1.5	-1.3	-2.0	82.7*	·	2.2
CC1=NN(C(=O)c2ccc(Cn3nc(C)cc3C)o2)C(O)(C(F)(F)F)C1 (stereo not drawn)	-9.8	-3.1	-4.1	20.6	-9.1	-5.3
CN1C/C(=C/c2ccncc2)C(=O)/C(=C/c2ccncc2)C1	-11.3	0.1	0.3	0.1	65.7*	-2.6
Cc1cc(NCc2ccccc2)n2ncc(-c3ccccc3)c2n1	-14.6	-4.1	-2.6	8.6	17.3	6.7
Cc1ccc(SCC(=O)Nc2ccc(F)cc2[N+](=O)[O-])cc1C	-1.8	-1.8	-1.5	-4.9	25.2	-13.5
Nc1nc(-c2ccc3c(c2)CCCC3)c(CC(=O)O)s1	-14.6	0.6	3.2	10.7	37.2*	109.3
COc1ccc(CCNCC(=O)Nc2ccccc2C(F)(F)F)cc1	-0.5	-2.9	-1.6	2.1	21.6	-6.5
CCN1CCN(c2ccc(S(=O)(=O)N3CCCCC3)cc2NC(=O)CC(C)c2ccccc2)CC1 (stereo not drawn)	·	·	·	·	·	-9.1
O=Cc1coc2c(ccc3ccccc32)c1=O	12.8	31.9*	0.7	12.0	18.4	321.8*
Cc1c(C)c2ccc(OCC(=O)N(C)C)c(C)c2oc1=O	-5.7	-5.0	3.5	15.4	8.9	17.7
COc1cc(C(O)CO)ccc1OS(=O)(=O)O (stereo not drawn)	·	·	·	·	·	19.0
CCc1ccc(NC(=O)c2ccc3ncsc3c2)cc1	-7.7	-2.0	-3.9	5.1	6.5	·
COc1ccc(C(=O)Nc2ccccc2C(=O)NC(C)C)cc1OC	-13.4	-0.3	-2.8	13.1	36.5*	4.4
C=CCN(CC=C)S(=O)(=O)c1ccc(NC(=S)NC(=O)/C=C/c2ccccc2)cc1	-18.4	-2.9	-3.2	14.6	27.4*	4.8
Cc1ccc(S(=O)(=O)NCc2ccccc2)cc1C(=O)N(C)CC(=O)Nc1c(Cl)cccc1Cl	·	·	·	·	·	-13.1
Nc1nc2c3ccccc3nc(C3CC3)n2n1	-2.9	-3.4	8.2*	4.9	13.7	-7.0
CC(=O)N1N=C(c2ccc(C)cc2)CC1c1ccco1 (stereo not drawn)	-17.8	-1.1	3.6	0.1	1.3	-8.1
O=C(Cn1nc(-c2ccc(Cl)cc2)c2ccccc2c1=O)NCC1CCCO1 (stereo not drawn)	-14.6	-1.3	-0.7	17.9	13.4	333.1*
COc1ccc(S(=O)(=O)NCc2cccnc2)cc1	-1.4	-0.3	-2.3	2.9	11.3	7.9
CC(C(=O)O)N1C(=O)C2C3CC(C2C1=O)C1C(c2ccccc2)c2sc(=O)[nH]c2SC31 (stereo not drawn)	-34.1	6.5*	1.4	7.9	19.8	-17.5
O=C(c1cc2ccccc2oc1=O)N(Cc1ccc2c(c1)OCO2)Cc1ccco1	-13.2	6.5*	-2.1	4.2	7.7	-8.1
SMILES	DNA FID counter	IMP-1 inhibitor	VIM-2 inh	SUMO HTRF inh	NALP1 inh	SUMO Mot1 rescue
CCOc1ccc(N2C(=O)CC(Sc3nc4ccc(OCC)cc4s3)C2=O)cc1 (stereo not drawn)	-3.8	-1.3	-4.4	·	·	41.5
CCN(CC)CCN(C(=O)c1cc2ccccc2cc1OC)c1nc2ccc(OC)cc2s1	43.9*	-4.0	-3.1	-15.0	5.1	-26.4
O=C(c1cc(-c2ccccn2)nc2c(Cl)cccc12)N1CCN(C(=O)C2CCCO2)CC1 (stereo not drawn)	-18.7	-4.4	-3.6	2.3	37.7*	-1.5
Cc1csc(NC(=O)c2ccc(=O)[nH]c2)n1	-3.7	-1.5	-0.1	28.8	11.3	34.1
Cn1c2ccccc2c(=O)c2c(=O)n(C3CCCCC3)c(-c3ccco3)nc21	-3.8	0.1	1.6	14.1	42.1	579.9*
COC(=O)c1cc(Nc2cc(C)c3c(O)cccc3n2)cc(C(=O)OC)c1	-1.4	-4.4	2.3	3.7	·	2.6
O=C(O)CC(NC(=O)Cc1ccc([N+](=O)[O-])cc1)c1ccc2c(c1)OCO2 (stereo not drawn)	4.0	-2.6	-2.5	8.5	1.4	-2.8
CSc1ccc(/C=C/C(=O)c2ccc(O)cc2)cc1	8.5	-2.7	-0.6	11.5	58.8*	8.2
CCCn1c(SCC(=O)N2CCCC(C)C2)nnc1-c1ccccn1 (stereo not drawn)	-22.7	-0.7	-2.6	12.1	7.7	17.3
C#CCOCCOCCOCCNc1nc(N2CCN(C(=O)[C@H](Cc3cc4ccccc4[nH]3)n3cc([C@@H](N)C(C)CC)nn3)CC2)nc(N2CCN(C(=O)[C@H](CCCCN)n3cc([C@@H](N)CO)nn3)CC2)n1 (stereo partly drawn)	55.1*	-3.3	-1.6	-17.7	-11.5	-18.0
COc1ccc(/C=C\c2cc(OC)c(OC)cc2CC[N+](C)(C)C)cc1OC	17.9	-0.5	1.1	14.1	5.3	5.3
COC(=O)c1cc(NS(=O)(=O)c2ccc(C(C)C)cc2)ccc1N1CCOCC1	-28.1	-0.3	0.5	22.6	·	313.9*
O=C(OCC(=O)N1CCN(C(=O)c2ccco2)CC1)c1cc(-c2ccccc2)nc2ccccc12	-24.8	0.4	11.3*	4.8	8.8	-12.2
COc1cc(CCC(=O)OCC(=O)Nc2c(C)cccc2C(C)C)cc(OC)c1OC	-35.2	-2.4	-3.0	-3.7	9.3	-0.1
COc1cc(C#N)ccc1OC(=O)c1cccc(S(=O)(=O)N2CCN(C)CC2)c1	·	·	·	·	·	19.0
O=c1oc(-c2cccs2)nc2sc3c(c12)CCC3	-0.1	-1.1	-4.2	51.0*	-23.1	80.4
O=C(Nc1ccc(Cl)cc1C(=O)Nc1ccncc1)c1ccco1	-5.2	-2.6	8.2*	-11.2	0.1	3.4
Clc1ccc(-n2nnc(-c3nccs3)n2)cc1Cl	-1.6	-2.6	-2.0	3.4	5.1	330.4*
Cc1nn(C)cc1CN(C)S(=O)(=O)c1cccc([N+](=O)[O-])c1	1.5	-2.5	-1.1	14.2	7.0	549.8*
O=C(CC(CC(=O)c1ccccc1)C(=O)O)c1ccccc1	-16.5	-4.3	8.9*	-2.1	-10.5	-5.8
Brc1ccc(C2=Nn3c(nnc3-c3ccncc3)SC2)cc1	-3.1	-2.8	9.2*	·	·	·
O=C(c1ccco1)N1CCN(Cc2cc(=O)oc3cc(O)ccc23)CC1	·	·	·	·	·	-3.9
CCC(C)c1ccc(NC(=S)NCc2ccccc2OC)cc1 (stereo not drawn)	-19.1	-2.4	-0.6	13.9	-0.5	·
CCCN1C(=O)/C(=C/c2ccc(C)o2)SC1=Nc1ccc(OC)cc1	-6.5	-2.3	-7.8	10.8	9.0	·

Bioassay records as filed in PubChem BioAssay.
